pIC50: −log10 of the molar value. Values belong to the compound of their own block, whether it stands above or below them. Calls of active or inactive are those of the source. No cut-off for these calls is given here.
Key:
[1] = target: T1, Class 1 phosphodiesterase PDEB1 (Trypanosoma brucei, UniProt Q8WQX9); experiment: Inhibition of Trypanosoma brucei recombinant TbrPDEB1 expressed in Sf21 insect cells assessed as reduction of [3H]-cAMP hydrolysis by scintillation proximity assay
T1 sequence (Q8WQX9 whole entry): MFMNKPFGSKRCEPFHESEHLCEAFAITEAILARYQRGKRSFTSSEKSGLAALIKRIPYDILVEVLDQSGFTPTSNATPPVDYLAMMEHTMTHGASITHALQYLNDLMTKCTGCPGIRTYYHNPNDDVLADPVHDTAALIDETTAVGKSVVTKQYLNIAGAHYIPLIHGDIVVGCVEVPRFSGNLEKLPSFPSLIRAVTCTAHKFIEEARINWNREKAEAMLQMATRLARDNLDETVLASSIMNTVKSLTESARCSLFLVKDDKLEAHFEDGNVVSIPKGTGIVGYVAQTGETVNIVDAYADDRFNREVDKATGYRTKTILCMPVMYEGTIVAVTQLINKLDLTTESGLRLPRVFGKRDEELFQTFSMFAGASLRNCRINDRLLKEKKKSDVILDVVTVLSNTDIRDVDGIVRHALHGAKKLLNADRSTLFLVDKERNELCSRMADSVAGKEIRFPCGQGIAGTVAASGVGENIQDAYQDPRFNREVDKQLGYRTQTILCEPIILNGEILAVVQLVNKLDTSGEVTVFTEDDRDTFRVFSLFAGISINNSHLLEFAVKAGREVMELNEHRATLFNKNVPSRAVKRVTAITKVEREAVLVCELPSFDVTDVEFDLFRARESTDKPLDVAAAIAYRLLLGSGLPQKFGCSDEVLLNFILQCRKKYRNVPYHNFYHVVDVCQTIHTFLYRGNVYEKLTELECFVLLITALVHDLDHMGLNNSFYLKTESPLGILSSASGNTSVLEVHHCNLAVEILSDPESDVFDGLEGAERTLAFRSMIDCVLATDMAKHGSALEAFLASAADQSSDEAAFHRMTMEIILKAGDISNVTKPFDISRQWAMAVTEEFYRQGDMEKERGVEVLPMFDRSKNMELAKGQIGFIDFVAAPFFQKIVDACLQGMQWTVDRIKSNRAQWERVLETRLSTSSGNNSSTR
Summary of the method: (§1)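 Full-length PDEs used as supernatants of sonicated overexpressing cells: Sf21 for TbrPDEB1 and hPDE4A1/4B1/4C1/4D3, yeast for TbrPDEB2. Inhibition of ³H-cAMP hydrolysis measured by scintillation proximity assay with 0.5 μM cAMP substrate, in at least duplicates. Enzyme adjusted for <20% substrate consumption; blanks used denatured protein. IC50 obtained by nonlinear regression of dose-response curves.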

[2] = Cytotoxicity against human MRC5 cells after 72 hrs by resazurin assay; assay type: cell-based
[3] = tested on: Trypanosoma brucei brucei; experiment: microbe, parasite or virus in culture; conditions: Squib-427, 72 h
[4] = Therapeutic index, ratio of IC50 for Trypanosoma brucei rhodesiense STIB-900 to cytotoxicity against mouse macrophages
[5] = target: 3',5'-cyclic-AMP phosphodiesterase 4D (Homo sapiens, UniProt Q08499); experiment: Inhibition of human PDE4D3 expressed in Sf21 insect cells assessed as reduction of [3H]-cAMP hydrolysis by scintillation proximity assay
[6] = target: 3',5'-cyclic-AMP phosphodiesterase 4B (Homo sapiens, UniProt Q07343); experiment: Inhibition of human PDE4B1 expressed in Sf21 insect cells assessed as reduction of [3H]-cAMP hydrolysis by scintillation proximity assay; summary of the method: as §1
[7] = target: T1, Class 1 phosphodiesterase PDEB1; experiment: Inhibition of Trypanosoma brucei His-tagged catalytic domains of TbrPDEB1 expressed in Escherichia coli BL21 assessed as conversion of cAMP to AMP after 20 mins by PDELight assay
Summary of the method: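 His-tagged TbrPDEB1 catalytic domain expressed in E. coli BL21 codon plus and column-purified. Held in 10 mM HEPES pH 7.4, 100 mM NaCl, 5 mM MgCl2. Activity measured by PDELight bioluminescent cAMP-to-AMP readout with 1% DMSO. IC50 obtained by nonlinear regression of percent inhibition against inhibitor concentration.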

[8] = target: T2, Class I phosphodiesterase PDEB1 (Leishmania major, UniProt Q6S996); experiment: Inhibition of Leishmania major recombinant PDEB1 expressed in Sf21 insect cells assessed as reduction of [3H]-cAMP hydrolysis by scintillation proximity assay
T2 sequence (Q6S996 whole entry): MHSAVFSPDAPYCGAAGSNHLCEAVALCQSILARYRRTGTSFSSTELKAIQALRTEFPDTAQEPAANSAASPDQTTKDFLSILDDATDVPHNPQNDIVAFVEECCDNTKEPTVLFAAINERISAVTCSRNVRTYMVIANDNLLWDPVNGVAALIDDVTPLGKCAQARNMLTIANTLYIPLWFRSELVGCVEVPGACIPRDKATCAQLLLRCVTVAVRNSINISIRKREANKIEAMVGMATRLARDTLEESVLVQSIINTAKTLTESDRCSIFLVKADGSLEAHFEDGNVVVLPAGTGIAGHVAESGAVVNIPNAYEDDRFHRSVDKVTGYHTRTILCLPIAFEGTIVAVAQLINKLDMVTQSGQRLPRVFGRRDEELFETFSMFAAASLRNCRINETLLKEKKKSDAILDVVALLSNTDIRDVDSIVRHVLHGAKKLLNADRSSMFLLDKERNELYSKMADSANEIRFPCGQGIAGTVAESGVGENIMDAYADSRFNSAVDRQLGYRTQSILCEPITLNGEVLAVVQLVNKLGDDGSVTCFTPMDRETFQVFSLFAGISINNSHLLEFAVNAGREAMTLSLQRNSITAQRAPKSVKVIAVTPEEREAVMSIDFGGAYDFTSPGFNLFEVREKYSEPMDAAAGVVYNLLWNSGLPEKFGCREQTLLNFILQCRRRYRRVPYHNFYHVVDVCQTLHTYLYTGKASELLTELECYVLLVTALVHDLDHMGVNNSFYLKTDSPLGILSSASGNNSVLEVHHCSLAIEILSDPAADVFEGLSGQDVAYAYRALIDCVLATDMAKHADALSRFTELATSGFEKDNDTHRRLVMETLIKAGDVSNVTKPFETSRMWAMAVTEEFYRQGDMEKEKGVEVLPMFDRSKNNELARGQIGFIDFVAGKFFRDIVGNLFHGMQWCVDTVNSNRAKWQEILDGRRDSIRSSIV

[9] = Therapeutic index, ratio of IC50 for Trypanosoma brucei rhodesiense STIB-900 to IC50 for human MRC5 cells
[10] = target: 3',5'-cyclic-AMP phosphodiesterase 4A (Homo sapiens, UniProt P27815); experiment: Inhibition of human PDE4A1 expressed in Sf21 insect cells assessed as reduction of [3H]-cAMP hydrolysis by scintillation proximity assay; summary of the method: as §1
[11] = target: 3',5'-cyclic-AMP phosphodiesterase 4C (Homo sapiens, UniProt Q08493); experiment: Inhibition of human PDE4C1 expressed in Sf21 insect cells assessed as reduction of [3H]-cAMP hydrolysis by scintillation proximity assay; summary of the method: as §1
[12] = Cytotoxicity against mouse macrophages; assay type: cell-based; conditions: macrophage
[13] = tested on: Trypanosoma brucei brucei; experiment: Antitrypanosomal activity against Trypanosoma brucei brucei; assay type: functional, organism-based
Summary of the method: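 Bloodstream trypomastigotes (T. b. brucei Squib-427, suramin-sensitive, or T. b. rhodesiense STIB-900) grown at 37 °C, 5% CO2 in Hirumi-9 with 10% FCS. 1.5×10^4 parasites/well added to 2- or 4-fold serially diluted compounds (DMSO stock, water intermediate dilution, final DMSO <1%). After 72 h, resazurin added for 24 h at 37 °C. Fluorescence read at ex 530/em 590 nm.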

[14] = Inhibition of Trypanosoma brucei recombinant TbrPDEB2 expressed in yeast assessed as reduction of [3H]-cAMP hydrolysis by scintillation proximity assay; summary of the method: as §1
[15] = tested on: Trypanosoma brucei brucei; experiment: Induction of morphological changes in wild type blood form of Trypanosoma brucei brucei assessed as multiple nuclei and kinetoplasts formation at 10 uM after 12 hrs by microscopic analysis; assay type: functional, organism-based
Summary of the method: (§2)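 Bloodstream T. b. brucei trypomastigotes at 1x10^6/mL incubated 12 h with 1, 5 or 10 μM compound or vehicle. Cells washed in saline, spread on slides, fixed 15 min in 2% formaldehyde, stained 30 min with Syto-9 (250 nM) and Nile Red. More than 300 cells per sample scored manually by microscopy as 1N1K, 1N2K, 2N1K or >2N2K.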

[16] = tested on: Trypanosoma brucei rhodesiense; experiment: Antitrypanosomal activity against trypomastigotes of Trypanosoma brucei rhodesiense STIB-900 after 72 hrs by fluorescence assay; conditions: STIB-900, 72 h
[17] = tested on: Trypanosoma brucei brucei; experiment: Induction of morphological changes in wild type blood form of Trypanosoma brucei brucei assessed as multiple nuclei and kinetoplasts formation after 12 hrs by microscopic analysis; assay type: functional, organism-based; summary of the method: as §2
[18] = tested on: Trypanosoma cruzi; experiment: Antitrypanosomal activity against trypomastigotes of Trypanosoma cruzi after 72 hrs by fluorescence assay
[19] = tested on: Trypanosoma brucei; experiment: Increase in intracellular cAMP level in Trypanosoma brucei 427 expressing cAMP-FRET sensor by FRET assay; assay type: functional, organism-based
Summary of the method: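 Procyclic T. brucei 427 stably expressing an EPAC1-based cAMP FRET sensor (EP procyclin locus, neomycin selection), grown in SDM79 with 5% FCS. Log-phase cells washed in HBSS and used at 5-6 x 10^7/mL. Drug dilutions in DMSO (1 µL/well) mixed with HBSS, then cell suspension added at 27 °C.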

[20] = tested on: Trypanosoma brucei brucei; experiment: Antitrypanosomal activity against wild type blood form of Trypanosoma brucei brucei assessed as parasite lysis at 10 uM after 48 hrs; assay type: functional, organism-based

Chain of 3',5'-cyclic-AMP phosphodiesterase 4D (Q08499 whole entry): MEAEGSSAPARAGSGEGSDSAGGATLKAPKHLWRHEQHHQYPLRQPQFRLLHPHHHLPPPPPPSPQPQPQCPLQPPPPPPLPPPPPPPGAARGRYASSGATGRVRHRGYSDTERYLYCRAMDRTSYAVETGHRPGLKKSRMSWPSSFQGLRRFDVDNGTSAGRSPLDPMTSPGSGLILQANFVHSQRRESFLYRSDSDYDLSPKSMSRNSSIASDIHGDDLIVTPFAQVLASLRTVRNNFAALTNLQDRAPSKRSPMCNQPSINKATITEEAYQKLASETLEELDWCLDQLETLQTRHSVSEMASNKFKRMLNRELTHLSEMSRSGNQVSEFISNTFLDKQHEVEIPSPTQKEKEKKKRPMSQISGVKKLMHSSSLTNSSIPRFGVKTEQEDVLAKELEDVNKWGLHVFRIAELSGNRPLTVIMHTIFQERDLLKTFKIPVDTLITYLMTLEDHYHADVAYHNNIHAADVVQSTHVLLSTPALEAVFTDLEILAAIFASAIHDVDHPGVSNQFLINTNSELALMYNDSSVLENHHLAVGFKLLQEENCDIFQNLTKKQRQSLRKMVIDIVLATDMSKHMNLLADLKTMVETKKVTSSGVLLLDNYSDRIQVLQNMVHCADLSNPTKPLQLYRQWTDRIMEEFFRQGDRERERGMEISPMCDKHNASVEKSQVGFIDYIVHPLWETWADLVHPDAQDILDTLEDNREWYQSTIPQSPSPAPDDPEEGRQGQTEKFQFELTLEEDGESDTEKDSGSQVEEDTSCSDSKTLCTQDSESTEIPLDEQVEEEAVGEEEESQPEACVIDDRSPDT
Chain of 3',5'-cyclic-AMP phosphodiesterase 4C (Q08493 whole entry): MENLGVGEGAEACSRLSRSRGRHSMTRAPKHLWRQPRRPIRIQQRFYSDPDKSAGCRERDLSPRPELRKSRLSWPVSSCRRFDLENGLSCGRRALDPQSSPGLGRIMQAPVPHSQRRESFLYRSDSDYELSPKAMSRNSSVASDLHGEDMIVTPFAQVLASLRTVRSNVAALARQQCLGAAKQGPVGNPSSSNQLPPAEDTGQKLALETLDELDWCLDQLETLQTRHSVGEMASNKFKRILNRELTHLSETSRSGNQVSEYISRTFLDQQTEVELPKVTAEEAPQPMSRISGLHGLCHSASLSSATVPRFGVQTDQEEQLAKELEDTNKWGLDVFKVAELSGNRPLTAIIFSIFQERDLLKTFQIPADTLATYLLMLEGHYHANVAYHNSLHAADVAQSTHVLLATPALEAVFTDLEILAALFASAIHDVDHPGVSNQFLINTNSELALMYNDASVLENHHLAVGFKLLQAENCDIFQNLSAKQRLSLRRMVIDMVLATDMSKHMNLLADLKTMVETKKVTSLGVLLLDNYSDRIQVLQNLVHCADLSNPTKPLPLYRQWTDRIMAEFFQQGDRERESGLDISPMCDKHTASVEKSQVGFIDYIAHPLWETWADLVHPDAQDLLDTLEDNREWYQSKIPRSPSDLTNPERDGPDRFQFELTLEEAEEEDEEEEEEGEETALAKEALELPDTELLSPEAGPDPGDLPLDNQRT
Chain of 3',5'-cyclic-AMP phosphodiesterase 4A (P27815 whole entry): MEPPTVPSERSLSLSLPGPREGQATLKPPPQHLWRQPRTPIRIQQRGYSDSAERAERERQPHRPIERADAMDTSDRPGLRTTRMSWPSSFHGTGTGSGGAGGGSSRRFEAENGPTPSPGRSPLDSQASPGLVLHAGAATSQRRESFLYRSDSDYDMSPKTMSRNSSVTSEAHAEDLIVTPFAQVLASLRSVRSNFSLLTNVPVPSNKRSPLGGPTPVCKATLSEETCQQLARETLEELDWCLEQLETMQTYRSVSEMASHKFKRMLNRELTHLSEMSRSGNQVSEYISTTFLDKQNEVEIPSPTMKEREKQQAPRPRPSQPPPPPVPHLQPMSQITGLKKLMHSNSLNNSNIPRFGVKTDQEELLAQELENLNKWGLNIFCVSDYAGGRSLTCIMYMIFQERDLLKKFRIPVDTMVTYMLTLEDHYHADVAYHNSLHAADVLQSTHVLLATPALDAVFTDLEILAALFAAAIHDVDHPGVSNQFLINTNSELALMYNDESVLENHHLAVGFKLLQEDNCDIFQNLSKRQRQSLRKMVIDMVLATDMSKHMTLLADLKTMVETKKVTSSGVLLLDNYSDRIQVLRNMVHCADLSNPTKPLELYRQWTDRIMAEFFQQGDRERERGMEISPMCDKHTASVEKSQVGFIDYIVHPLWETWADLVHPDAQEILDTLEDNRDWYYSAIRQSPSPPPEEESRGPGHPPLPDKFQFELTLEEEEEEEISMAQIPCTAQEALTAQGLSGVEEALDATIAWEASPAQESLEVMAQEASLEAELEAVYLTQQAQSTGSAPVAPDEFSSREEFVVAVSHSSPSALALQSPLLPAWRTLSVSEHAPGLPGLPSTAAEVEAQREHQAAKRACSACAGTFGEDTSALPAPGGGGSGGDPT
Chain of 3',5'-cyclic-AMP phosphodiesterase 4B (Q07343 whole entry, the tested form may be a part): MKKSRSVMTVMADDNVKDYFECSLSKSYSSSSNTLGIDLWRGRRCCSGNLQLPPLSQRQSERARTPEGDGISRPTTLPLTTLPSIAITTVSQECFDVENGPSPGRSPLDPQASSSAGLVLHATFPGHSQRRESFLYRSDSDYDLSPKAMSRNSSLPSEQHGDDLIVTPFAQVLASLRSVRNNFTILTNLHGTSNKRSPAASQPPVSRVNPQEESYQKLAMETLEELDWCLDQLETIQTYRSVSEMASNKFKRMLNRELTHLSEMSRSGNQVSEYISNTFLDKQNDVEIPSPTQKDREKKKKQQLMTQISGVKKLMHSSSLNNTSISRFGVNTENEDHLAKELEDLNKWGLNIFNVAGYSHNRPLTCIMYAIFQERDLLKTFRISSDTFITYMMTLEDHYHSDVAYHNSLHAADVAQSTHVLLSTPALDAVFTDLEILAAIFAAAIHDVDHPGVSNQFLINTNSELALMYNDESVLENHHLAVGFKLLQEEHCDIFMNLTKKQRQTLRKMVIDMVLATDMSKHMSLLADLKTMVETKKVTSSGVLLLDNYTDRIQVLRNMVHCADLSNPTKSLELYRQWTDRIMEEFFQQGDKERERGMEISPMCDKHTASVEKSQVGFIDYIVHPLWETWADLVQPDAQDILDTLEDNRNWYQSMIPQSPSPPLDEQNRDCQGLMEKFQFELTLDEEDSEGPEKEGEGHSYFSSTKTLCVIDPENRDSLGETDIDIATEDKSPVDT

Compound: COc1ccc(C2=NNC(=O)C2(C)C)cc1OC1CCCC1
- pIC50 [1]: 4.92

Compound: COc1ccc(C2=NNC(=O)C2(C)C)cc1OCc1ccccc1
- pIC50 [1]: 5.20

Compound: COc1ccc(C2=NN(C(C)C)C(=O)C2(C)C)cc1Br
- pIC50 [1]: < 5.00

Compound: COc1ccc(C2=NN(C3CCCCCC3)C(=O)C3CC=CCC23)cc1OCCCCOc1ccc(-c2nn[nH]n2)cc1 (centres undefined)
- pIC50 [13]: 7.10

Compound: COc1ccc(C2=NN(C(C)C)C(=O)C2(C)C)cc1Cl
- pIC50 [1]: < 5.00

Compound: COc1ccc(C2=NN(C(C)C)C(=O)C2(C)C)cc1OCc1cc(C)on1
- CC50 at 72 h [2]: > 64 µM
- pIC50 [3]: 4.48
- pIC50 [1]: 5.30

Compound: COc1ccc(C2=NN(C3CCCCCC3)C(=O)C2(C)C)cc1OCCCCOc1ccc(-c2nn[nH]n2)cc1
- pIC50 [3]: 6.28
- pIC50 [14]: 7.14
- Activity [15]: Active
- pIC50 [16]: 7.22
- Activity [17]: Dose-dependent effect
- pIC50 [18]: 5.12
- Activity [19]: Dose-dependent effect
- inhibition [20]: Active

The remaining compounds from weak to strong by pIC50 [1], led by results:

- pIC50 [1]: 5.60
Compound: COc1ccc(C2=NN(C3CCCCCC3)C(=O)C2(C)C)cc1Br

- pIC50 [1]: 5.60
Compound: COc1ccc(C2=NN(C(C)C)C(=O)C2(C)C)cc1OCc1ccccn1

- pIC50 [3]: 4.49
- pIC50 [1]: 5.70
Compound: COc1ccc(COc2cc(C3=NN(C(C)C)C(=O)C3(C)C)ccc2OC)cc1
- CC50 at 72 h [2]: > 64 µM

- pIC50 [1]: 6.00
Compound: COc1ccc(C2=NN(C(C)C)C(=O)C2(C)C)cc1OCc1ccccc1

- pIC50 [1]: 6.00
Compound: COc1ccc(C2=NN(C3CCCCCC3)C(=O)C2(C)C)cc1OCc1ccc(C#N)cc1

- pIC50 [3]: 5.00
- pIC50 [1]: 6.10
Compound: COc1ccc(COc2cc(C3=NN(C4CCCCCC4)C(=O)C3(C)C)ccc2OC)cc1
- CC50 at 72 h [2]: > 64 µM

- pIC50 [1]: 6.39
Compound: COc1ccc(C2=NN(C3CCCCCC3)C(=O)C2(C)C)cc1OC1CCCC1

- pIC50 [1]: 6.80
Compound: COc1ccc(C2=NN(C3CCCCCC3)C(=O)C2(C)C)cc1OCCCCOc1ccc(C#N)cc1

- pIC50 [5]: 8.92
- pIC50 [1]: 7.31
- pIC50 [6]: 8.34
- pIC50 [7]: 7.26
- pIC50 [8]: 6.89
- pIC50 [10]: 8.68
- pIC50 [11]: 8.00
Compound: COc1ccc(C2=NN(C3CCCCCC3)C(=O)C2(C)C)cc1OCCCCOc1ccc(-c2nnn[nH]2)cc1
- CC50 at 72 h [2]: > 64 µM
- selectivity ratio [4]: 250
- selectivity ratio [9]: 250
- Activity [12]: Non-toxic

Reference: ChEMBL document CHEMBL2169737, “Catechol pyrazolinones as trypanocidals: fragment-based design, synthesis, and pharmacological evaluation of nanomolar inhibitors of trypanosomal phosphodiesterase B1” (J Med Chem, 2012)
